7 compounds from ChEMBL document CHEMBL3227984, “5-Substituted uracil arabinonucleosides as potential antiviral agents” (J Med Chem, 1979) can be followed below.

Calls of active or inactive are those of the source. The calls are words filed in the database; no cut-off is given here. Bounds are passed on as bounds.

Data set [1] deals with Human alphaherpesvirus 1. Put plainly: Antiviral activity against HSV1 KOS infected in primary rabbit kidney cells assessed as inhibition of virus-induced cytopathogenicity. In kind it is functional. A general note: Protection from cytopathic effect is a common read-out in antiviral testing.
For data set [2], the system named is Human alphaherpesvirus 1. Put plainly: Antiviral activity against HSV1 KOS infected in human skin fibroblasts assessed as inhibition of virus-induced cytopathogenicity. It is filed as functional, organism-based.
Data set [3] in a line: Cytotoxicity against primary rabbit kidney cells assessed as change in cell morphology. It is filed as cell-based, Oryctolagus cuniculus.
Data set [4] is described as follows: Cytotoxicity against human skin fibroblasts assessed as inhibition of DNA synthesis by labeled thymidine/2'-deoxyuridine assay. As to conditions: skin fibroblast. A digest of the protocol:
(§1)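 DNA synthesis in cultures (primary rabbit kidney cells or human skin fibroblasts) exposed to the analogues was monitored by incorporation of labeled thymidine or labeled 2'-deoxyuridine.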

A short description of data set [5]: Cytotoxicity against human skin fibroblasts assessed as change in cell morphology. The settings on record: skin fibroblast.
The nature of data set [6]: Cytotoxicity against primary rabbit kidney cells assessed as inhibition of DNA synthesis by labeled thymidine/2'-deoxyuridine assay. It is filed as cell-based, Oryctolagus cuniculus. Summed up:
as §1

The test system of data set [7] is Vesicular stomatitis virus. Put plainly: Antiviral activity against Vesicular stomatitis virus infected in primary rabbit kidney cells assessed as inhibition of virus-induced cytopathogenicity. In kind it is functional.
Data set [8] can be described thus: Dissociation constant, pKa of the compound. In kind it is physicochemical.

As a reminder, the pKa is the pH at which an ionisable group is half protonated. Low readings indicate a stronger acid or weaker base, high ones a weaker acid or stronger base. On to `N#Cc1cn([C@@H]2O[C@H](CO)[C@@H](O)[C@@H]2O)c(=O)[nH]c1=O`, for which the ID50 is recorded as over 3.7 ×10⁻⁴ M in data set [1] and over 1 ×10⁻⁴ M in data set [7]. Also, the Antiviral activity result in data set [2] was “Active”. Moreover, the Activity result in data set [3], in data set [4], in data set [5] and in data set [6] was “Non-toxic” each time. Further, the pKa in data set [8] turned out to be 6.8.
On to `O=c1[nH]c(=O)n([C@@H]2O[C@H](CO)[C@@H](O)[C@@H]2O)cc1I`, for which the pKa in data set [8] was determined as 8.
Take `O=c1[nH]c(=O)n([C@@H]2O[C@H](CO)[C@@H](O)[C@@H]2O)cc1Br`: in data set [8], the pKa came out at 8.
With `Cc1cn([C@@H]2O[C@H](CO)[C@@H](O)[C@@H]2O)c(=O)[nH]c1=O`, the ID50 in data set [1] is reported as 3.9 ×10⁻⁷ M; in data set [7], over 1 ×10⁻⁴ M. For the same compound, the Antiviral activity entry in data set [2] was “Active”. Further, the Activity entry in data set [3] and in data set [5] was “Non-toxic” each time.
For `O=c1ccn([C@@H]2O[C@H](CO)[C@@H](O)[C@@H]2O)c(=O)[nH]1` [ARAURIDINE], the ID50 was 4.1 ×10⁻⁵ M in data set [1] and over 1 ×10⁻⁴ M in data set [7]. In data set [2], the Antiviral activity entry was “Active”. Moreover, the Activity result in data set [3] and in data set [5] was “Non-toxic” in each case.
Consider `O=c1[nH]c(=O)n([C@@H]2O[C@H](CO)[C@@H](O)[C@@H]2O)cc1O`, for which the values for the ID50 in data set [1] and in data set [7] were over 3.9 ×10⁻⁴ M and over 1 ×10⁻⁴ M, respectively. Besides, in data set [2], the Antiviral activity entry is “Active”. In addition, the Activity result in data set [3], in data set [4], in data set [5] and in data set [6] was “Non-toxic” in each case. This compound displayed a pKa in data set [8] of 7.8.
For the compound `O=c1[nH]c(=O)n([C@@H]2O[C@H](CO)[C@@H](O)[C@@H]2O)cc1[N+](=O)[O-]`, the ID50 is over 6.9 ×10⁻⁴ M in data set [1] and over 1 ×10⁻⁴ M in data set [7]. Also, the Antiviral activity result in data set [2] is “Active”. In addition, the Activity result in data set [3], in data set [4], in data set [5] and in data set [6] was “Non-toxic” in each case. The same compound registered a pKa in data set [8] of 5.7.
